EP2 modulator: modulators of human EP2 prostaglandin E2 receptor; P43116; EP2-expressing cells, cAMP HTRF FRET, PGE2 co-stimulation; induction, % at 25 µM; 260,000 compounds, 0.83% hits;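 active means compounds whose cAMP rise, as percent of the full-agonist control response, exceeds 60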;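 further: rat C6 glioma line stably carrying human EP2 under a CMV promoter; the protocol text gives 20 µM as final concentration; 100% = response of wells given 1 µM PGE2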
Target sequence (P43116 whole entry, looked up): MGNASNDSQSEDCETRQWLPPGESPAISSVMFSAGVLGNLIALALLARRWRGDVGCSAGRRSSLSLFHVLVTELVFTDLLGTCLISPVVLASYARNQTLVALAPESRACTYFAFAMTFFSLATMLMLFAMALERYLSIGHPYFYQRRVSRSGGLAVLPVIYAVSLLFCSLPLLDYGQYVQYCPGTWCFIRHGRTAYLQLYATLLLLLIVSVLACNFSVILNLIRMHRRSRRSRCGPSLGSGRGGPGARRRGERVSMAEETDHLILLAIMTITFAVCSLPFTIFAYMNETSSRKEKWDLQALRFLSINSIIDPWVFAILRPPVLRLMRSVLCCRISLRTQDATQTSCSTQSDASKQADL
NPY2 pot ag: potentiators or agonists of human neuropeptide Y receptor Y2 | P49146 | cells expressing NPY-Y2, potentiator/agonist read-out | activation, % at 3.6 µM | 220,000 compounds, 0.45% hits | AID 1359; in the data active means activation above about 27%;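 further: cells stimulated with NPY near EC25 plus isoproterenol at EC100; 0% = vehicle plus submaximal agonist and 100% = vehicle plus saturating agonist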
Target sequence (P49146 whole entry, looked up): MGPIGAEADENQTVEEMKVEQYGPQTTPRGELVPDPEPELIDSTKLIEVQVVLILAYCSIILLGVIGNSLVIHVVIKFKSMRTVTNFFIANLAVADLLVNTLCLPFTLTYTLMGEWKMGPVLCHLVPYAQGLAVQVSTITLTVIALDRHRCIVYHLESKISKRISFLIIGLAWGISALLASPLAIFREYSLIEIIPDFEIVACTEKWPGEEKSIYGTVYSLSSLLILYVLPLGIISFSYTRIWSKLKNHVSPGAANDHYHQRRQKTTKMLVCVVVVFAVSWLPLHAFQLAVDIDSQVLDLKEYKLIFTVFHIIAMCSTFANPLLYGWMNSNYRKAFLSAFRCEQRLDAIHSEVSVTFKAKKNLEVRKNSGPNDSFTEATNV
NPY-Y1 PAM-ag: human NPY-Y1 potentiation or agonism, primary screen | NPY-Y1 expressing cells, potentiator/agonist activation | 220,000 compounds, 0.37% hits | AID 1304 | P25929 | activation, % at 3.6 µM; in the data active means activation above about 33%, passing the limit was not always enough;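 further: cells stimulated with NPY at EC10 then isoproterenol at EC100; 0% = low agonist plus stimulus and 100% = saturating agonist plus stimulus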
EP2 antag: blocks the human prostaglandin E2 receptor EP2. P43116. C6 glioma cells expressing human EP2, cAMP TR-FRET; cells stimulated with saturating PGE2. inhibition, % at 25 µM. 260,000 compounds, 0.52% hits. AID 1422;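 active means percent inhibition above 40 after rounding to a whole number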;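 further: rat C6 glioma host cells with rolipram phosphodiesterase inhibitor present; the protocol text gives 20 µM as final concentration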
NPY-Y1 antag: blocks the human neuropeptide Y Y1 receptor; P25929; HEK293-CNG Y1 cells, membrane potential fluorescence; NPY at EC95, then isoproterenol; inhibition, % at 3.6 µM; 200,000 compounds, 1% hits; AID 1040;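 active means inhibition above the campaign mean inhibition of all tested compounds plus 3 SD, cut at about 20% in these data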;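 further: 0% = DMSO wells given NPY plus isoproterenol and 100% = isoproterenol alone without NPY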
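Material: HEK293 Y1/CNG channel cell line | Also added: NPY (25 nM), isoproterenol (1 µM), Ro 20-1724 (25 µM) | Compound: One concentration, 3.6 µM, in 0.4% DMSO | Schedule: 3 h dye uptake, 1 h room-temperature compound, 45 min post-isoproterenol | Signal: Membrane-potential fluorescent dye readout | Read-out: % inhibition of NPY effect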
NPY Y2 blocker: NPY-Y2 (human) receptor antagonism. inhibition, % at 2.7 µM. P49146. NPY-Y2 expressing cells, antagonist mode. 140,000 compounds, 0.99% hits; in the data active means inhibition above about 17%;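 further: 0% = vehicle with agonist challenge and 100% = reference antagonist with challenge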
Active calls of the source: *; / = no result given; ! = not active in a repeat. Only some compounds are listed: those with a hit (about 2.8% of all), similar ones and a draw of the others.

SMILES | EP2 modulator | NPY2 pot ag | NPY-Y1 PAM-ag | EP2 antag | NPY-Y1 antag | NPY Y2 blocker
NC(Cc1ccccc1)c1ccc2c(c1)OCCO2 (centres undefined) | -69 | / | / | 11 | / | /
CC(=O)O[C@@H]1C[C@@]2(C)[C@H](c3ccoc3)C[C@H]3O[C@]32[C@]2(C)C(=O)C(O)=C3C(C)(C)C(=O)C=C[C@]3(C)C12 (some centres undefined) | 17 | / | / | 13 | / | /
CC(C)c1ncc(CN2C3CCC2CC(O)(c2ccc(F)cc2)C3)cn1 (centres undefined) | -30 | / | / | 8 | / | /
CCC(N)C(O)c1ccc(O)c(O)c1 (centres undefined) | 74* | / | / | 12 | / | /
CN(C)CCN(Cc1ccccc1F)C(=O)Cc1nc2ccccc2[nH]1 | -29 | / | / | 9 | / | /
C[n+]1c(-c2ccccc2)cc(-c2ccc(Cl)cc2)cc1-c1ccccc1 | -13 | 2 | -16 | 8 | 0 | /
COc1cc(O)c(C(=O)O)c(-c2cc(O)c(O)cc2C)c1 | 23 | / | / | 77* | / | /
O=C(CN1C(=O)CN=C(c2ccccc2Cl)c2c1sc1c2CCCC1)N1CCOCC1 | -25 | / | / | 4 | / | /
C=C(C)COc1cccc(CN2C3CCC2CC(O)(c2nccn2C)C3)c1 (centres undefined) | -23 | / | / | 4 | / | /
C[C@H]1OC(O[C@H]2[C@@H](O)CC(O[C@H]3[C@@H](O)C[C@H](O[C@H]4CC[C@]5(C)C6CC[C@]7(C)[C@@H](C8=CC(=O)OC8)[C@@H](O)C[C@]7(O)[C@@H]6CC[C@@H]5C4)O[C@@H]3C)O[C@@H]2C)C[C@H](O)C1O (some centres undefined) | 3 | / | / | 11 | / | /
C[C@H]1CC[C@@H]2[C@@H](C)[C@H]3[C@H](C[C@H]4[C@@H]5CC=C6C[C@@H](O[C@@H]7O[C@H](CO)[C@H](O)[C@H](O[C@@H]8O[C@H](CO)[C@@H](O)[C@H](O)[C@H]8O)[C@H]7O[C@@H]7O[C@@H](C)[C@H](O)[C@@H](O)[C@H]7O)CC[C@]6(C)[C@H]5CC[C@]34C)N2C1 | -72 | -2 | -24 | 88* | 5 | 11
COc1c(C)cccc1CN1C2CCC1CC(O)(c1cccc(F)c1)C2 (centres undefined) | -78 | / | / | 12 | / | /
CCN(CC)c1ccc(/C=C2/C(=O)NC(=O)N(CC3CCCO3)C2=O)cc1 (centres undefined) | -27 | -2 | -3 | 28 | -3 | -2
C[C@@]12CC[C@@H]3[C@H](CCC4=CC(=O)CC[C@H]43)[C@H]1CC[C@H]2OC1(O)C(=O)c2ccccc2C1=O | -40 | / | / | 64* | / | /
CSc1ccc2c(c1)c(CCN)c(C)n2Cc1ccccc1Cl | -3 | / | / | 104* | / | /
CO[C@H]1[C@H](O)[C@@H](O[C@@H]2[C@@H](Oc3cccc4c(O)c5c(=O)oc6ccc(C)c7c(=O)oc(c34)c5c67)O[C@@H](C)[C@H](O)[C@H]2O)O[C@@H](C)[C@@H]1O | 8 | / | / | 44* | / | /
O=C(C[C@H](c1ccccc1)c1c(O)c2ccccc2oc1=O)c1ccccc1 | 12 | / | / | 46* | / | /
COc1cc2c(cc1OC)[C@]13CCN4CC5=CCO[C@@H](CC(=O)O)[C@H]([C@H]5C[C@H]41)[C@@H]3N2 | 18 | / | / | 37 | / | /
COc1cc2c(cc1O)C[C@@H]1c3c(cc(O)c(OC)c3-2)CCN1C | -10 | / | / | 13 | / | /
N#CC1=C(N)Oc2c(c(=O)oc3ccccc23)C1c1ccc2c(c1Cl)OCO2 (centres undefined) | -6 | / | / | 6 | / | /
CCCc1ccc(CN2C3CCC2CC(O)(c2nccn2C)C3)s1 (centres undefined) | -1 | / | / | 5 | / | /
OCC[n+]1c2ccccc2nc2ccc(N3CCOCC3)cc21 | -117 | 3 | 15 | 101* | / | /
Cc1cc(C)cc(N2C(=O)NC(=O)/C(=C\C=C\c3ccco3)C2=O)c1 | -81 | 10 | -13 | 87* | -1 | -1
COc1ccc(CC(=O)N(CCN(C)C)C2CCN(C)CC2)cc1C | -27 | / | / | 5 | / | /
CCOc1ccc(NC(=O)c2c(C)nn(Cc3ccccc3)c2Cl)cc1 | -13 | 8 | 15 | 11 | -1 | 3
SMILES | EP2 modulator | NPY2 pot ag | NPY-Y1 PAM-ag | EP2 antag | NPY-Y1 antag | NPY Y2 blocker
CCCCCc1nc2ccccc2c(=O)n1-c1ccccc1[N+](=O)[O-] | 38 | 14 | 9 | 1 | 10 | 5
O=C(O)[C@@H](O)[C@@H](O)[C@@H]1[O][Sb][O][C@@H]1CO | 10 | / | / | 51* | / | /
Cc1cccc(Nc2nc(CC(=O)N(C)CCN3CCCCC3)cs2)c1 | -29 | / | / | 2 | / | /
Cc1cccc(-n2c(C)nc3c(Cl)cc(Cl)cc3c2=O)c1 | 10 | / | / | 15 | / | /
CCCCN1C(=O)/C(=C/C=C/c2ccco2)C(=O)NC1=S | 7 | 6 | 16 | 10 | 2 | 5
CCCOc1c(CN2C3CCC2CC(O)(c2ccc(OC)cc2)C3)cccc1OC (centres undefined) | -38 | / | / | 5 | / | /
Cc1cc(C)n2nc(SC(C)C(=O)N3CCC4(CC3)OCCO4)nc2n1 (centres undefined) | 30 | 99* | 73* | 3 | -2 | 1
O=C(CN1C2CCC1CC(O)(c1ccco1)C2)NCc1ccc(F)cc1 (centres undefined) | -14 | / | / | / | / | /
CCC(C)N1CCN(Cc2cc(OC)c(OC)cc2OC)CC1 (centres undefined) | -47 | / | / | 9 | / | /
CN1C[C@@H](C(=O)N[C@@]2(C)O[C@@]3(O)[C@H]4CCCN4C(=O)[C@@H](Cc4ccccc4)N3C2=O)C=C2c3cccc4[nH]cc(c34)C[C@@H]21 | 3 | / | / | 66* | / | /
CC1=NN(c2ccccc2)C(=O)[C@H]1N=Nc1ccc([As](=O)(O)O)c(O)c1 | 46 | / | / | 43* | / | /
CCOC(=O)c1c(C)n(Cc2ccco2)c2ccc(OC)cc12 | 64* | -40 | -8 | 14 | 9 | 8
O=C(NC(Cc1ccccc1)C(=O)N1CCC2(CC1)OCCO2)C1CCCCC1 (centres undefined) | 6 | -1 | -1 | 3 | -5 | 4
CN[C@H]1C[C@H]2O[C@@](C)([C@H]1OC)n1c3ccccc3c3c4c(c5c6ccccc6n2c5c31)C(=O)NC4 | 11 | 16 | -57 | 24 | 54* | 30*
COC(=O)[C@@H]1C(=O)[C@H](C(=O)OC)[C@@H]2CC[C@H]1N2C | 45 | / | / | 43* | / | /
CN(C)c1ccc(C=C2C(=O)NC(=S)NC2=O)cc1[N+](=O)[O-] | -19 | 1 | -1 | 8 | -3 | /
CC(c1ccc(F)cc1)n1cc(C(=O)NC2CCCC2)nn1 (centres undefined) | -17 | / | / | 17 | / | /
Nc1ccccc1C(=O)c1ccccc1 | 18 | 1 | -3 | 16 | 0 | 2
C=Cn1ncc(CN(CCc2ccccc2)Cc2cccs2)c1C | 60 | / | / | 3 | / | /
O=C1NC(=O)N(Cc2ccc(F)cc2)C(=O)/C1=C\C=C\c1ccco1 | -71 | 9 | 11 | 78* | / | /
Cc1nc2ccccc2cc1C[N+]12CN3CN(CN(C3)C1)C2 | 6 | / | / | 50* | / | /
COc1cccc(CN2CCN(C(=O)Cc3ccccn3)[C@@H](C)C2)c1 | -62 | / | / | / | / | /
C=C(C)c1ccccc1 (tested in a mixture with another compound) | 10 | / | / | 55* | / | /
CCOCc1cc(CN2C3CCC2CC(O)(c2ccccc2F)C3)ccc1OC (centres undefined) | -34 | / | / | 10 | / | /
CCn1nc(-c2ccccc2)nc2c(=O)n(C)c(=O)nc1-2 | -88 | -5 | -16 | 43* | 2 | 4
O=[N+]([O-])c1cc(-c2ccc([As](=O)(O)O)cc2)ccc1[As](=O)(O)O | -3 | -12 | 6 | 47*! | / | /

Screening data from PubChem.
